The values below come from paper PMC3076580 (Investigational New Drugs, 2010).

For data set [1], the target named is purified deoxycytidine deaminase (dCDA) (Homo sapiens, UniProt P32320). Briefly: Deoxycytidine deaminase activity. The note with it: 37°C; for deamination as substrate of dCDA: 500 μM substrate, no inhibitor. In kind it is biochemical. Put shortly: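 Purified dCDA (source not stated) run at 37°C with 500 μM dCyd or gemcitabine as substrate and 500 μM competing compound. Every run included a blank (no substrate or inhibitor) and a substrate-only control. Stopped after 15 or 25 min with 40% w/v TCA, then neutralised with trioctylamine/trichlorotrifluoroethane […]. Substrates and the deoxyuridine or difluorodeoxyuridine products measured by reversed-phase HPLC. Unpaired t-test.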
Sequence of purified deoxycytidine deaminase (dCDA) (P32320 whole entry): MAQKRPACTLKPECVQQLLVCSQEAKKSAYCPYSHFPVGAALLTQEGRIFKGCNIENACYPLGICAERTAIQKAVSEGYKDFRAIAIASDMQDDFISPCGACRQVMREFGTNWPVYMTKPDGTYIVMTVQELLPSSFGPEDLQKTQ

Data set [2] deals with THX cells. Briefly: Growth inhibition with or without nucleoside transport inhibitors. Type of data set: cell-based, human. Particulars: for IC50: Homo sapiens. Put shortly:
(§1)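 Cells grown in suspension in RPMI-1640-based medium and plated at 2.5.105 cells/ml. NBMPR (100 μM) or dipyridamole (4 μg/ml) was present or absent, with serial dilutions of test compound or gemcitabine. Cells counted after 72 h. Growth set relative to plated cells (0%) and untreated 72 h cells (100%). IC50 read from a straight-line interpolated curve.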

Data set [3] concerns L4A6 cells (cytarabine resistant L1210 variant). Briefly: Growth inhibition, cell counting, 72 h exposure. Particulars: Mus musculus, L1210, 72 h. In kind it is cell-based, murine. Put shortly:
(§2)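 Suspension cells in RPMI-1640 with 10% FCS. L5/L4A6 medium had 60 μM 2-mercaptoethanol and 250 ng/ml gentamicin; BCLO had 3.2 mM glutamine and gentamicin; Bara-C had 5% FCS plus 5% rat serum. Seeding: 50,000 (L5), 100,000 (L4A6), 150,000 (BCLO) or 175,000 (Bara-C) cells/well. Drug (final 2.10−10 to 10−3 M) added at plating; counted at 72 h. IC50 interpolated against 0%/100% controls.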

Data set [4] has as its system H-146 small cell lung cancer xenograft. Briefly: Xenograft testing, ip. The note with it: H-146, ip at MTD. Type of data set: in vivo, nude mice. Put shortly:
(§3)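 Female BALB/c nude mice anaesthetised with propanidid 5 mg/10 g ip. Tumour fragments (~2 mm cubes) implanted sc in each flank. Treatment started at minimum diameter 4 mm (32 mm3): liposomal test compound or gemcitabine ip q3dx5 at MTD. RTV = Vx/V0 ×100, group median. T/C = treated/control RTV ×100; SGD counts doubling times gained. Deaths within 2 weeks after the last dose counted as toxic. Mann–Whitney U, p<0.05.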

Data set [5] concerns MA-11 breast cancer xenograft. Briefly: Xenograft testing, ip. Type of data set: in vivo, nude mice. Particulars: MA-11, ip at MTD. Put shortly: as §3
The test system of data set [6] is human colon cancer xenograft Co6044. Briefly: Xenograft testing, oral. In kind it is in vivo, nude mice.
Data set [7] concerns C26-G cells (gemcitabine resistant). Briefly: Growth inhibition, SRB assay, 72 h exposure. Type of data set: cell-based, murine. The note with it: Mus musculus. Put shortly: (§4)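 Monolayer cells seeded on day 1 at 6,000 (A2780), 18,000 (AG6000) or 8,000 (C26-G) cells/well. Drug dilutions added on day 2, final 2.10−10 to […], from a 20 mM DMSO stock (DMSO ≤1%). After 72 h, fixed with ice-cold TCA for 60 min and stained with sulforhodamine B. Relative growth taken from OD versus control wells. IC50 interpolated from straight-line curves.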

Data set [8] relates to AG6000 cells (gemcitabine resistant A2780 variant, dCK deficient). Briefly: Growth inhibition, SRB assay, 72 h exposure. In kind it is cell-based. The note with it: Homo sapiens, AG6000, 72 h. Put shortly: as §4
Data set [9] deals with MiaPaCa-2 pancreatic cancer xenograft. Briefly: Xenograft testing, ip. In kind it is in vivo, nude mice. The note with it: MiaPaCa-2, ip every third day for five doses at MTD. Put shortly:
as §3

For data set [10], the system named is A2780 cells. Briefly: Growth inhibition, SRB assay, 72 h exposure. Type of data set: cell-based. The note with it: Homo sapiens, A2780, 72 h. Put shortly: as §4
(In general: The SRB assay estimates cell density from bound dye.)

Data set [11] concerns MOLT4 cells. Briefly: Growth inhibition with or without nucleoside transport inhibitors. Type of data set: cell-based, human. The note with it: for IC50: Homo sapiens. Put shortly:
as §1

For data set [12], the system named is MOLT4/C8 cells. Described as above. In kind it is cell-based. Particulars: Homo sapiens. Put shortly:
as §1

Data set [13] relates to C26-A cells. Briefly: Growth inhibition, SRB assay, 72 h exposure. Type of data set: cell-based, murine. Particulars: Mus musculus.
Data set [14] relates to THX malignant melanoma xenograft. Briefly: Xenograft testing, ip. Type of data set: in vivo, nude mice. The note with it: ip every third day for five doses at MTD. Put shortly: as §3
For data set [15], the system named is LOX cells. Briefly: Growth inhibition with or without nucleoside transport inhibitors. Type of data set: cell-based. The note with it: Homo sapiens. Put shortly: as §1
Data set [16] relates to L1210/L5 cells. Briefly: Growth inhibition, cell counting, 72 h exposure. Type of data set: cell-based, murine. Particulars: Mus musculus, L1210, 72 h. Put shortly: as §2
Data set [17] concerns TAX II-1 malignant fibrous histiocytoma xenograft. Briefly: Xenograft testing, ip. Type of data set: in vivo, nude mice. The note with it: TAX II-1, ip at MTD. Put shortly: as §3
The subject of data set [18] is PANC-1 pancreatic cancer xenograft. Briefly: Xenograft testing, ip. Particulars: PANC-1, ip every third day for five doses at MTD. Type of data set: in vivo, nude mice. Put shortly: as §3
The mark [19] stands for this setting: Co6044, oral, days 1, 4 and 7, 20 mg/kg.
Where [20] appears, read: Co6044, oral, days 1, 4 and 7, 40 mg/kg.

For `Nc1ccn([C@H]2C[C@H](O)[C@@H](CO)O2)c(=O)n1` [dCyd, deoxycytidine], the “deamination as substrate of dCDA” value in data set [1] is 312 pmol/hr/μl enzyme.
By IC50 is commonly meant the midpoint of a concentration-inhibition curve. Read a high IC50 as a need for much substance. Consider `Nc1ccn([C@@H]2O[C@H](CO)[C@@H](O)C2(F)F)c(=O)n1` [gemcitabine, 2′,2′-difluorodeoxycytidine], for which the “decrease in sensitivity by dipyridamole” value in [2] (4 μg/ml dipyridamole) was 115 fold; in [11] (MOLT4, 4 μg/ml dipyridamole) it was 203 fold. Further, the “decrease in sensitivity by NBMPR” value in data set [2] (100 μM NBMPR) came out at 55 fold; in data set [11] (MOLT4, 100 μM NBMPR) it was 273 fold. For the same molecule, the IC50 is 310 ± 130 nM in data set [2] (+Dipyridamole 4 μg/ml); 150 ± 50 nM in [2] (+NBMPR 100 μM); 2.7 ± 0.7 nM in [2] (no transport inhibitor); 8.8 ± 3.6 µM in data set [3]; 20 ± 10 nM in [7]; 185 ± 108 µM in data set [8]. For the same molecule, the IC50 was 1.5 ± 0.6 nM in [10]; 610 ± 260 nM in data set [11] (MOLT-4, MOLT4, +Dipyridamole 4 μg/ml); 820 ± 250 nM in data set [11] (MOLT-4, MOLT4, +NBMPR 100 μM); 3 ± 3.3 nM in data set [11] (MOLT-4, MOLT4, no transport inhibitor); 7.62 ± 0.59 µM in data set [12] (Molt4/C8, MOLT4/C8, +Dipyridamole 4 μg/ml); 8.31 ± 1.2 µM in [12] (Molt4/C8, MOLT4/C8, +NBMPR 100 μM). The IC50 worked out at 0.46 ± 0.12 µM in data set [12] (Molt4/C8, MOLT4/C8, no transport inhibitor); 16 ± 4 nM in data set [13]; 610 ± 220 nM in data set [15] (+Dipyridamole 4 μg/ml); 1150 ± 60 nM in [15] (+NBMPR 100 μM); 4.7 ± 1 nM in data set [15] (no transport inhibitor); 1.9 ± 0.6 nM in data set [16]. The “antitumor activity (in words)” value was “not active” in [4], “some activity” in [5] and “inactive” in data set [17]. In addition, the Deaths is reported as 0/7 in [6] (setting [19]), 5/7 in data set [6] (setting [20]), 7/7 in data set [9] and 4/9 in [18]. The “Weight loss (%)” value in [6] (setting [19]) stood at 0%; in data set [6] (setting [20]) it was 1%. Further, the “Maximal T/C (%)” value in [6] (setting [20]) worked out at 8%. In [6] (Co6044 bearing mice, oral, at similar doses as the ip administration), the “toxicity (in words)” value is reported as “very toxic”. Moreover, the “dFdU formed when dCyd and gemcitabine were added simultaneously” value in data set [1] (500 μM each) is 1,127 pmol/hr/μl enzyme. Besides, the “deamination as substrate of dCDA” value in [1] was found to be 624 pmol/hr/μl enzyme. For the same molecule, the SGD in data set [14] was over 6.25.
